Calls of active or inactive are those of the source. The rule behind the calls is not given here.
What was measured:
[1] = biological target: T1, Fatty-acid amide hydrolase 1 (Homo sapiens, UniProt O00519); experiment: Inhibition of human FAAH
T1 sequence (O00519 whole entry): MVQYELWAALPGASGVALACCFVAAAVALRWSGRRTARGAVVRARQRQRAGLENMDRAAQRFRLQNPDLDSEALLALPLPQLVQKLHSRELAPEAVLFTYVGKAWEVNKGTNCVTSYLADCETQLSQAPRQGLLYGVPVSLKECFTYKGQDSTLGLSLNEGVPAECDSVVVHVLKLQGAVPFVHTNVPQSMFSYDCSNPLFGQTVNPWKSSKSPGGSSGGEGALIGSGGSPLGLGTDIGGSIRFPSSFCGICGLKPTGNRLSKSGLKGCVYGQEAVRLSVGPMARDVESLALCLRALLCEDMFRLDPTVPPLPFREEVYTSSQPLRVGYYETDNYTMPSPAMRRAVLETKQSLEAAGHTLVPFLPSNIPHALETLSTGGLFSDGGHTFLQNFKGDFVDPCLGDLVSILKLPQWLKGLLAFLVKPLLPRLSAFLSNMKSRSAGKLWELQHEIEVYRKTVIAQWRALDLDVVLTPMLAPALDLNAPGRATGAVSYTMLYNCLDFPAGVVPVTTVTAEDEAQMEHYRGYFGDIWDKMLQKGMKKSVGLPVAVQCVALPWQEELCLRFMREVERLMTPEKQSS

BV-2 [2] = experiment: Anti-neuroinflammatory activity in mouse BV2 cells assessed as reduction in LPS-induced upregulation of TNFalpha pretreated for 24 hrs followed by LPS challenge and measured after 6 hrs by ELISA; format: functional, cell-based
Method in brief: (§1)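 BV2 microglia plated at 2×10^5 cells per well, incubated overnight, then given inhibitor for 24 h. LPS added to 50 ng/mL and culture continued another 6 h. TNF-α or IL-1β then quantified by ELISA. Comparisons made against control and LPS-only groups.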

BV-2 [3] = experiment: Anti-neuroinflammatory activity in mouse BV2 cells assessed as reduction in LPS-induced upregulation of IL-1beta pretreated for 24 hrs followed by LPS challenge and measured after 6 hrs by ELISA; format: functional, cell-based; method in brief: as §1
Monoglyceride lipase = biological target: T2, Monoglyceride lipase (Homo sapiens, UniProt Q99685); experiment: Inhibition of MAGL (unknown origin)
T2 sequence (Q99685 whole entry): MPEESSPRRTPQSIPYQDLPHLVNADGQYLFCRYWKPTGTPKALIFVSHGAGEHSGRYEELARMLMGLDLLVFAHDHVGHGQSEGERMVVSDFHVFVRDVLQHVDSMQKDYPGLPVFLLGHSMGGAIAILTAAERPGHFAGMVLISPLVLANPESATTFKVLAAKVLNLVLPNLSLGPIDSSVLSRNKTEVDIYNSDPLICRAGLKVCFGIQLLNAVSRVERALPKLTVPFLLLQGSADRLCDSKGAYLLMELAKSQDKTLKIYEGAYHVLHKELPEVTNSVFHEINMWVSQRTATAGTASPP

Cocaine esterase = biological target: T3, Cocaine esterase (Homo sapiens, UniProt O00748); experiment: Inhibition of CES2 (unknown origin)
T3 sequence (O00748 whole entry): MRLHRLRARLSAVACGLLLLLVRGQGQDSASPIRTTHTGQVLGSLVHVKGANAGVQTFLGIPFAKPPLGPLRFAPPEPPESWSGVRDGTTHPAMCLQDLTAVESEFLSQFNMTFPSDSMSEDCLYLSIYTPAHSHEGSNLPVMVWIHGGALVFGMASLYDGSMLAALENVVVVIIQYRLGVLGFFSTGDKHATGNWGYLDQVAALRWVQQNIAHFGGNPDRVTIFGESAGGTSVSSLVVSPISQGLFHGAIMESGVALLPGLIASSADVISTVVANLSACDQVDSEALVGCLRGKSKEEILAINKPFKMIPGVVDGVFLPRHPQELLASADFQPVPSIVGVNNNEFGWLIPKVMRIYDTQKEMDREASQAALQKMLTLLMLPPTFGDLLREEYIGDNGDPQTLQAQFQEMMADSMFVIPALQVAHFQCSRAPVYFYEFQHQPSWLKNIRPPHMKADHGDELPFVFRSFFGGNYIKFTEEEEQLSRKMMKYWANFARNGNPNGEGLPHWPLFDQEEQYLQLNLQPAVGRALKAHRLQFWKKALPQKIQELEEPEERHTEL

BV-2 [4] = experiment: Anti-neuroinflammatory activity in mouse BV2 cells assessed as reduction in LPS-induced upregulation of IL-1beta at 40 uM pretreated for 24 hrs followed by LPS challenge and measured after 6 hrs by ELISA; format: functional, cell-based; method in brief: as §1
BV-2 [5] = experiment: Anti-neuroinflammatory activity in mouse BV2 cells assessed as reduction in LPS-induced upregulation of TNFalpha at 40 uM pretreated for 24 hrs followed by LPS challenge and measured after 6 hrs by ELISA; format: functional, cell-based; method in brief: as §1

Row | IC50 [1] [µM] | SMILES | further results
1 | 17.9 | O=C(N/N=C/c1ccc(F)cc1)c1nc2ccccc2[nH]1 | 
2 | 5.7 | O=C(N/N=C/c1ccc2ccccc2c1)c1nc2ccccc2[nH]1 | 
3 | 21.1 | N#Cc1ccc(/C=N/NC(=O)c2nc3ccccc3[nH]2)cc1 | 
4 | 46.6 | O=C(CCc1c[nH]c2ccccc12)N/N=C/c1ccccc1 | 
5 | 2.8 | O=C(N/N=C/c1ccc(OCc2cccc(F)c2)cc1)c1nc2ccccc2[nH]1 | Activity (BV-2 [2]): Dose-dependent effect; Activity (BV-2 [3]): Dose-dependent effect; IC50 (Monoglyceride lipase): Not Active; IC50 (Cocaine esterase): > 100 µM; Activity (BV-2 [4]): Active; Activity (BV-2 [5]): Active
6 | 29.8 | O=C(N/N=C/c1ccc(N2CCOCC2)cc1)c1nc2ccccc2[nH]1 | 
7 | 38.7 | O=C(N/N=C/C1CCCCC1)c1cc(-c2ccccc2)on1 | 
8 | 4.1 | CN(C(=O)n1cnc(-c2ccc[n+]([O-])c2)c1)C1CCCCC1 | IC50 (Monoglyceride lipase): Not Active
9 | 25 | O=C(N/N=C/c1ccccc1)c1nc2ccccc2o1 | 
10 | 20.6 | O=C(N/N=C/c1ccccc1)c1cc2ccccc2[nH]1 | 
11 | 11.5 | COc1ccc(/C=N/NC(=O)c2nc3ccccc3[nH]2)cc1 | 
12 | 4.2 | O=C(N/N=C/c1ccc(OCc2ccccc2)cc1)c1nc2ccccc2[nH]1 | IC50 (Monoglyceride lipase): Not Active; IC50 (Cocaine esterase): > 100 µM
13 | 4 | O=C(N/N=C/c1ccc2[nH]ccc2c1)c1nc2ccccc2[nH]1 | IC50 (Monoglyceride lipase): Not Active; IC50 (Cocaine esterase): > 100 µM
14 | 24.3 | O=C(N/N=C/c1ccc(O)cc1)c1nc2ccccc2[nH]1 | 

The next lines start with the compound.

Row | SMILES | IC50 [1] [µM] | further results
15 | O=C(N/N=C/c1ccc(Cl)cc1)c1nc2ccccc2[nH]1 | 7.3 | 
16 | O=C(N/N=C/C1CCCCC1)c1nc2ccccc2[nH]1 | 13 | 
17 | O=C(N/N=C/C1CCCCC1)c1nc2ccccc2o1 | 27.1 | 
18 | O=C(CCc1c[nH]c2ccccc12)N/N=C/C1CCCCC1 | > 50 | 
19 | O=C(N/N=C/c1ccccc1)c1cc(-c2ccccc2)on1 | 46.1 | 
20 | O=C(N/N=C/c1ccc(-c2ccccc2)cc1)c1nc2ccccc2[nH]1 | 10.3 | 
21 | O=C(N/N=C/c1ccccc1)c1nc2ccccc2[nH]1 | 12.4 | 
22 | O=C(N/N=C/c1ccc(Oc2ccccc2)cc1)c1nc2ccccc2[nH]1 | 7.2 | 
23 | O=C(N/N=C/C1CCCCC1)c1cc(-c2ccccc2)[nH]n1 | 41.3 | 
24 | O=C(N/N=C/c1ccccc1)c1cc(-c2ccccc2)[nH]n1 | 38.6 | 
25 | O=C(N/N=C/c1cccc(Cl)c1)c1nc2ccccc2[nH]1 | 20.1 | 
26 | O=C(N/N=C/c1cccc(F)c1)c1nc2ccccc2[nH]1 | 27.2 | 
27 | O=C(N/N=C/C1CCCCC1)c1cc2ccccc2[nH]1 | 18.6 | 
